Experimental data: ChEMBL document CHEMBL1155493, “Synthesis of new cis-fused tetrahydrochromeno[4,3-b]quinolines and their antiproliferative activity studies against MDA-MB-231 and MCF-7 breast cancer cell lines” (Bioorg Med Chem Lett, 2010)

Legend:
[1] = system: MDA-MB-231; assay: Antiproliferative activity against human MDA-MB-231 cells by MTT assay; format: functional, cell-based
How it was run: (§1)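 MTT read-out following an earlier published protocol; IC50 values reported, with tamoxifen as the reference compound.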

[2] = system: MCF7; assay: Antiproliferative activity against human MCF7 cells by MTT assay; format: functional, cell-based; how it was run: as §1

Structure (SMILES) | IC50 [1] [µM] | IC50 [2] [µM]
Cc1ccc2c(c1)C(C)(C)[C@H]1COc3ccc4c(=O)c(C)c(C)oc4c3[C@H]1N2 | > 100 | 94.3
Cc1oc2c3c(ccc2c(=O)c1C)OC[C@H]1[C@@H]3Nc2ccccc2C1(C)C | > 100 | > 100
Cc1oc2c3c(ccc2c(=O)c1-c1ccccc1)OC[C@H]1[C@@H]3Nc2ccccc2C1(C)C | > 100 | > 100
Cc1coc2c3c(ccc2c1=O)OC[C@H]1[C@@H]3Nc2ccccc2C1(C)C | 93.8 | 9.6
Cc1ccc2c(c1)C(C)(C)[C@H]1COc3ccc4c(=O)c(C)coc4c3[C@H]1N2 | > 100 | 10.2
Cc1coc2c3c(ccc2c1=O)OC[C@H]1[C@@H]3Nc2cc3ccccc3cc2C1(C)C | 9.4 | 9
COc1ccc2c(c1)C(C)(C)[C@H]1COc3ccc4c(=O)c(C)c(C)oc4c3[C@H]1N2 | > 100 | > 100
Cc1oc2c3c(ccc2c(=O)c1C)OC[C@H]1[C@@H]3Nc2cc3ccccc3cc2C1(C)C | > 100 | > 100
Cc1ccc2c(c1)C(C)(C)[C@H]1COc3ccc4c(=O)c(-c5ccccc5)c(C)oc4c3[C@H]1N2 | > 100 | 10
CC/C(=C(\c1ccccc1)c1ccc(OCCN(C)C)cc1)c1ccccc1 [TAMOXIFEN] | 0.66 | 1
